Assay type in all cases: cell-based
One assay deals with RBL-2H3 cells. In words: Degranulation assay. Particulars: ionomycin 0.4 μM. In a few lines: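 RBL-2H3 cells grown to confluency, washed in RBL-2H3 buffer with 2 mM CaCl2, all incubations at 37°C. Test compound (3 or 10 μM) for 15 min, then ionomycin 0.4 μM final for 30 min. Stopped with 0.4 M glycine (pH 10.7), A405 read. Untreated and 2% triton-lysed cells served as basal/maximal references. n = 3 passages.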

Another assay concerns the target T1, TRPC4beta (Homo sapiens, UniProt Q9UBN4).
T1 sequence (Q9UBN4 1-893 isoform Q9UBN4-2): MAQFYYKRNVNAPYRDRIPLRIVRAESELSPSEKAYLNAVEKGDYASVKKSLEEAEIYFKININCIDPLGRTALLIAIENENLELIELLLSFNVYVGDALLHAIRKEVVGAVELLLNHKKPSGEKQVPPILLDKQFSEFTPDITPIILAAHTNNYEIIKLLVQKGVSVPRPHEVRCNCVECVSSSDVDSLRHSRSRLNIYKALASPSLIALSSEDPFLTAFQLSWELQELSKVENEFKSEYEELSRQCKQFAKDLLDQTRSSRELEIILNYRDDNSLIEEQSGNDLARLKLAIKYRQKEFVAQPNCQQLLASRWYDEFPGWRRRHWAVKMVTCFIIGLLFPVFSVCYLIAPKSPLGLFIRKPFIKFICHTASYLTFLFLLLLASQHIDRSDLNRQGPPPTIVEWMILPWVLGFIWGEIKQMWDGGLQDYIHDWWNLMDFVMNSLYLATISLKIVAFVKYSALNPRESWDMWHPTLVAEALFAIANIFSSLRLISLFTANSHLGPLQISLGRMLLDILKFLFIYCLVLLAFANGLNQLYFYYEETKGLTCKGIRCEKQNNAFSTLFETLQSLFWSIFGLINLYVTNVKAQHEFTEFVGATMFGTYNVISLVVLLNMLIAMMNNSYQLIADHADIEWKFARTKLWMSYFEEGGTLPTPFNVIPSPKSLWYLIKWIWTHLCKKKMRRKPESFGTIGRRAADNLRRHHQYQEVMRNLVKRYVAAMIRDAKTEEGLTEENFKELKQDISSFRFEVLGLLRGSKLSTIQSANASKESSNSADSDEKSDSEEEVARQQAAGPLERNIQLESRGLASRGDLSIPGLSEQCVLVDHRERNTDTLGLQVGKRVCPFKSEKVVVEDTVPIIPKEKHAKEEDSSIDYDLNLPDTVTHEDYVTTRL
In words: Fura-2 Ca2+ entry in HEK293 cells overexpressing TRPC4beta-YFP.

For the next assay, the target named is T2, TRPC5 (Homo sapiens, UniProt Q9UL62).
T2 sequence (Q9UL62 1-973): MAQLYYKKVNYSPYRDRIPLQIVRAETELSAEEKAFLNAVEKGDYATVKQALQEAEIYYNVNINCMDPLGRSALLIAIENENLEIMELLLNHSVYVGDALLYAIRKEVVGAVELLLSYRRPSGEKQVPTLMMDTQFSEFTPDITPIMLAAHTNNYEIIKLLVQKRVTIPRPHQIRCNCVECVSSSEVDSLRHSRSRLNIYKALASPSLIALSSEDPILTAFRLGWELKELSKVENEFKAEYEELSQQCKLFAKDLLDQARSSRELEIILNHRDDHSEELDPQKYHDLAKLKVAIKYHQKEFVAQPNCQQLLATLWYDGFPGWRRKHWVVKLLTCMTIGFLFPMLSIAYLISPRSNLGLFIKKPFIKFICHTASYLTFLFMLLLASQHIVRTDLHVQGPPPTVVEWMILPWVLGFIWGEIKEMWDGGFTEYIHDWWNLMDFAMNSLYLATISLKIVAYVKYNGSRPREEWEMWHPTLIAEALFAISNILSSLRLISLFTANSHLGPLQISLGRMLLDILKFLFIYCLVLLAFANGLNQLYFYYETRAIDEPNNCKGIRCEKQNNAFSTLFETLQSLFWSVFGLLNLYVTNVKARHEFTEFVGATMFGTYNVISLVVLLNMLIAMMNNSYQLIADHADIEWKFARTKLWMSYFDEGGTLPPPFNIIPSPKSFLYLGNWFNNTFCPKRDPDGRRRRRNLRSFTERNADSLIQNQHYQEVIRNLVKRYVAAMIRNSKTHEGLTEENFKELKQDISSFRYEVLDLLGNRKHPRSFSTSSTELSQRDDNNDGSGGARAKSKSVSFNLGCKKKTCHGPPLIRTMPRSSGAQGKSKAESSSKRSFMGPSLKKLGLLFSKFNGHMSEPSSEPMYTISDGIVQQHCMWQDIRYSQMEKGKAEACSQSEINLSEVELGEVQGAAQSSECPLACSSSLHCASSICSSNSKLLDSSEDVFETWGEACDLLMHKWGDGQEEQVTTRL
The assay can be described thus: Fura-2 Ca2+ entry in HEK293 cells overexpressing YFP-TRPC5.

In a further assay the target is T3, TRPC3 (Homo sapiens, UniProt Q13507).
T3 sequence (Q13507 74-921 limits assumed): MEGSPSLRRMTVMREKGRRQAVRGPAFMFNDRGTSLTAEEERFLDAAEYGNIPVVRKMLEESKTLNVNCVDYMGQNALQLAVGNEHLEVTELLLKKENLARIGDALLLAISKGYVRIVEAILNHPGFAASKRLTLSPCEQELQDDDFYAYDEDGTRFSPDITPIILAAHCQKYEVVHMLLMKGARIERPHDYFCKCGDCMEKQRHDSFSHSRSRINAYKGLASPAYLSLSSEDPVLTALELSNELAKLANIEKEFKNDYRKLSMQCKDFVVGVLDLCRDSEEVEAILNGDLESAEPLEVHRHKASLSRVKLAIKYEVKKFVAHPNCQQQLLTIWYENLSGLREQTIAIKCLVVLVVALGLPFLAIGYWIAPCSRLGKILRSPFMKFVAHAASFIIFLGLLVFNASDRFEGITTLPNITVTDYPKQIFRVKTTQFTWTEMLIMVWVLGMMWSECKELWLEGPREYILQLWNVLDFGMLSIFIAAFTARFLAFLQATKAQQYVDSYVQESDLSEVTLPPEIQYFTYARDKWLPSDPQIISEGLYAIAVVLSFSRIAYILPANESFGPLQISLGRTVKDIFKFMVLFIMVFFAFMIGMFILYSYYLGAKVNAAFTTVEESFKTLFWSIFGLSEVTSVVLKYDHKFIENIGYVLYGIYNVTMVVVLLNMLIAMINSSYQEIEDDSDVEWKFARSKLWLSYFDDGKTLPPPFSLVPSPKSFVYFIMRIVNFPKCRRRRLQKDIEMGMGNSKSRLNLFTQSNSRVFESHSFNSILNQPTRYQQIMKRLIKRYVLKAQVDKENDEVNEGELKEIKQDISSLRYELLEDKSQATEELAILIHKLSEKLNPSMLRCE
Particulars: TRPC3 ROCE vs RBL-2H3 SOCE.

pIC50: −log10 of the molar value. Where only a bound is given, the exact number is not on record here.

As usually defined, the pIC50 is the IC50 on a negative log10 scale, so that one unit is a factor of ten. Lower therefore signals a high IC50.

On to `O=C(Nc1ccc(-n2nc(C(F)(F)F)cc2C(F)(F)F)cc1)c1ccncc1F` [Pyr6, N-(4-(3,5-bis(trifluoromethyl)-1H-pyrazole-1-yl)phenyl)-3-fluoroisonicotinamide], for which the “Effect on ionomycin-initiated degranulation” value was “substantially reduced degranulation” with RBL-2H3 cells (3 μM) and “suppressed responses down to basal levels” with RBL-2H3 cells (10 μM). The pIC50 against TRPC4beta and against TRPC5 was less than 5.00 each time.

Regarding `Cc1ccc(S(=O)(=O)Nc2ccc(-n3nc(C(F)(F)F)cc3C(F)(F)F)cc2)cc1` [Pyr10, N-(4-(3,5-bis(trifluoromethyl)-1H-pyrazole-1-yl)phenyl)-4-methylbenzenesulfonamide], the “Selectivity for TRPC3-ROCE as compared with the SOCE model, orders of magnitude” value on TRPC3 was 1.25 OM. The “Selectivity for TRPC3-ROCE as compared with the SOCE model” value at TRPC3 (ratio of IC50 values) was determined as 18 fold. Moreover, the pIC50 against TRPC4beta and on TRPC5 was less than 5.00 each time.

The values above are taken from PMC3525873 (British Journal of Pharmacology, 2012).
